Data published in ChEMBL document CHEMBL2062453, “Lead optimization through VLAK protocol: new annelated pyrrolo-pyrimidine derivatives as antitumor agents” (2012).

What was measured:
Type in all cases: functional
SR = test: Cytotoxicity against human SR cells after 48 hrs by SRB assay
In short: (§1)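 NCI 60-panel five-dose screen. Cells in RPMI 1640 with 5% FBS and 2 mM glutamine, plated at 5000–40,000 cells/well and preincubated 24 h at 37 °C under 5% CO2. Five 10-fold or half-log dilutions were added from a DMSO stock for 48 h. Cells were TCA-fixed (SR settled cells: 16% final), SRB-stained and read at 515 nm. GI50 was taken where (Ti−Tz)/(C−Tz)×100 = 50.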

NCI-H522 = test: Cytotoxicity against human NCI-H522 cells after 48 hrs by SRB assay; details: NCI-H522, 48 h
In short: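 Five-dose screen, 10-fold or ½-log dilutions, compound stock in DMSO. Cells were in RPMI 1640 with 5% FBS and 2 mM glutamine at 5000–40,000 cells/well, preincubated 24 h, 37 °C, 5% CO₂, with a time-zero plate TCA-fixed. After 48 h drug exposure, cells were TCA-fixed and stained with 0.4% SRB, read at 515 nm. GI50, TGI and LC50 were derived from time-zero, control and test absorbances.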

IGROV-1 = test: Cytotoxicity against human IGROV1 cells after 48 hrs by SRB assay; details: IGROV-1, 48 h
In short: (§2)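 NCI 60-cell five-dose screen. Cells grown in RPMI 1640 with 5% FBS and 2 mM glutamine, plated at 5000–40,000 cells/well, and preincubated 24 h at 37 °C in 5% CO2. Time-zero plates fixed with TCA. Five serial dilutions of DMSO stock added, then 48 h exposure. TCA fixation, 0.4% SRB staining, absorbance read at 515 nm. GI50 from [(Ti−Tz)/(C−Tz)]×100 = 50.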

K562 = test: Cytotoxicity against human K562 cells after 48 hrs by SRB assay; details: K562, 48 h; in short: as §2
HL-60(TB) = test: Cytotoxicity against human HL-60(TB) cells after 48 hrs by SRB assay; details: HL-60, 48 h; for CC50: read-out: pLC50 (the source's name) (converted); for TGI: read-out: pTGI (converted)
In short: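 NCI 60-line five-dose screen. Cells are grown in RPMI 1640 with 5% FBS and 2 mM glutamine, plated at 5000–40,000 cells/well, and preincubated 24 h at 37 °C in 5% CO2. Compound is dissolved in DMSO and given at five concentrations (10-fold or ½-log dilutions) for 48 h. Cells are TCA-fixed (HL-60(TB), suspension: 16% final; HOP92, adherent: 10% final), SRB-stained and read at 515 nm. GI50 comes from [(Ti−Tz)/(C−Tz)]×100 = 50.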

UACC-257 = test: Cytotoxicity against human UACC257 cells after 48 hrs by SRB assay; details: UACC-257, 48 h; in short: as §1
CAKI-1 = test: Cytotoxicity against human Caki1 cells after 48 hrs by SRB assay; details: CAKI-1, 48 h; for TGI: read-out: pTGI (converted); in short: as §2
[1] = read-out: pLC50 (the source's name) (converted)

CSC1=Nc2c(c(C)c(-c3ccccc3)n2CCCCl)C2=NC(=O)CN12
GI50 (SR): 3.47 µM
CC50 (SR; [1]): > 100 µM
TGI (SR; read-out: pTGI): > 100 µM
GI50 (NCI-H522): 3.89 µM
CC50 (NCI-H522; [1]): 75.9 µM
TGI (NCI-H522; read-out: pTGI (converted)): 19.1 µM
GI50 (IGROV-1): 3.55 µM
CC50 (IGROV-1; [1]): 95.5 µM
TGI (IGROV-1; read-out: pTGI (converted)): 21.4 µM
GI50 (K562): 5.75 µM
CC50 (K562; [1]): > 100 µM
TGI (K562; read-out: pTGI): > 100 µM
GI50 (HL-60(TB)): 3.39 µM
CC50 (HL-60(TB)): > 100 µM
TGI (HL-60(TB)): > 100 µM
GI50 (UACC-257): 12.6 µM
CC50 (UACC-257; [1]): 64.6 µM
TGI (UACC-257; read-out: pTGI (converted)): 28.2 µM
GI50 (CAKI-1): 4.57 µM
LC50 (CAKI-1): > 100 µM
TGI (CAKI-1): 28.2 µM

CSC1=Nc2c(c(C)c(-c3ccccc3)n2CCCN2CCCCC2)C2=NC(=O)CC(C)N12 (stereo unspecified)
GI50 (HL-60(TB)): 1.82 µM
CC50 (HL-60(TB)): 8.32 µM
TGI (HL-60(TB)): 3.89 µM
LC50 (CAKI-1): > 100 µM
TGI (CAKI-1): 18.6 µM
